Measurements reported in ChEMBL document CHEMBL1671711, “Serum and cerebrospinal fluid levels of colistin in pediatric patients” (Antimicrob Agents Chemother, 2010).

Key:
Assay type in all cases: ADME, organism-based
Design in all cases: route intravenous
[1] = Drug level in pediatric patient cerebrospinal fluid with gram-negative bacterial infection at 16 mg/kg/day, iv administered every 8 hrs for 51 days measured after 30 mins by LS/MS/MS analysis; settings: human, in vivo, 0.5 h
Outline: (§1)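 CMS was given by 20-min IV infusion in saline every 8 h, and CSF was taken from EVD systems after the end of infusion. The CSF–serum 1:1 mix was treated with 1 M H2SO4 for 15–20 min, then 1 M NaOH, then acetonitrile with 0.1% TFA. CMS was calculated as colistin after hydrolysis minus colistin before hydrolysis, by LC-MS-MS, with CMS controls of 0.25–18.5 μg/ml. Values are means of two days; course 1 was sampled once.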

[2] = system: Serum; assay: Drug level in pediatric patient serum with gram-negative bacterial infection assessed as Colistin level at 10.4 mg/kg/day, iv administered every 8 hrs for 46 days measured after 30 mins by LS/MS/MS analysis; settings: human, in vivo, 0.5 h
Outline: (§2)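 Blood was drawn 30 min after the end of the 20-min IV CMS infusion, given every 8 h. Serum was separated by centrifugation, stored at −80°C, and assayed by LC-MS-MS for colistin A plus B (interday CV <4.4%, accuracy within ±1.9%). Values are means of two sampling days; course 1 was sampled once.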

[3] = Ratio of drug level in cerebrospinal fluid to Serum of pediatric patient with gram-negative bacterial infection at 4.8 mg/kg/day, iv administered every 8 hrs for 7 days by LS/MS/MS analysis; settings: human, csf
Outline: (§3)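 Percentages are the ratio of mean CSF concentration to mean serum concentration from paired samples. Blood was drawn immediately before and 30 min after the 20-min IV CMS infusion (every 8 h); CSF came from EVD systems concurrently. Both were measured by LC-MS-MS, for colistin directly and for CMS after acid hydrolysis. Pairs were repeated on two days.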

[4] = Ratio of drug level in cerebrospinal fluid to Serum of pediatric patient with gram-negative bacterial infection before initiation of 4.8 mg/kg/day, iv administered every 8 hrs for 7 days by LS/MS/MS analysis; settings: human, csf; outline: as §3
[5] = Drug level in pediatric patient cerebrospinal fluid with gram-negative bacterial infection at 18 mg/kg/day, iv administered every 8 hrs for 42 days measured after 30 mins by LS/MS/MS analysis; settings: human, in vivo, 0.5 h; outline: as §1
[6] = Drug level in pediatric patient cerebrospinal fluid with gram-negative bacterial infection before initiation of 16 mg/kg/day, iv administered every 8 hrs for 93 days by LS/MS/MS analysis; settings: human, in vivo
Outline: (§4)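 Trough sampling: blood was drawn immediately before the 20-min IV CMS infusion (every 8 h), and CSF was taken from EVD systems within 1 h before infusion. Samples were stored at −80°C and analysed by LC-MS-MS for colistin, and for CMS via acid hydrolysis with subtraction. CSF was diluted 1:1 with serum. Values are means of two days.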

[7] = Drug level in pediatric patient cerebrospinal fluid with gram-negative bacterial infection assessed as Colistin level at 16 mg/kg/day, iv administered every 8 hrs for 51 days measured after 30 mins by LS/MS/MS analysis; settings: human, in vivo, 0.5 h
Outline: (§5)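 Children (1 month to 14 years) received CMS in 30 to 50 ml normal saline by 20-min IV infusion every 8 h. CSF was taken from EVD systems alongside blood, after the end of infusion, and stored at −80°C. It was diluted 1:1 with serum, protein-precipitated, and analysed by LC-MS-MS for colistin A plus B against standards in pH 7.4 phosphate-buffered artificial-CSF Ringer with serum. Values are means of two days; course 1 was sampled once.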

[8] = Drug level in pediatric patient cerebrospinal fluid with gram-negative bacterial infection before initiation of 4.8 mg/kg/day, iv administered every 8 hrs for 7 days by LS/MS/MS analysis; settings: human, in vivo; outline: as §4
[9] = system: Serum; assay: Drug level in pediatric patient serum with gram-negative bacterial infection before initiation of 10.4 mg/kg/day, iv administered every 8 hrs for 46 days by LS/MS/MS analysis; settings: human, in vivo; outline: as §4
[10] = Ratio of drug level in cerebrospinal fluid to Serum of pediatric patient with gram-negative bacterial infection at 16 mg/kg/day, iv administered every 8 hrs for 51 days by LS/MS/MS analysis; settings: human, csf; outline: as §3
[11] = system: Serum; assay: Drug level in pediatric patient serum with gram-negative bacterial infection assessed as Colistin level at 16 mg/kg/day, iv administered every 8 hrs for 93 days measured after 30 mins by LS/MS/MS analysis; settings: human, in vivo, 0.5 h; outline: as §2
[12] = Drug level in pediatric patient cerebrospinal fluid with gram-negative bacterial infection at 16 mg/kg/day, iv administered every 8 hrs for 93 days measured after 30 mins by LS/MS/MS analysis; settings: human, in vivo, 0.5 h; outline: as §1
[13] = Ratio of drug level in cerebrospinal fluid to Serum of pediatric patient with gram-negative bacterial infection at 10.4 mg/kg/day, iv administered every 8 hrs for 46 days by LS/MS/MS analysis; settings: human, csf; outline: as §3
[14] = Drug level in pediatric patient cerebrospinal fluid with gram-negative bacterial infection assessed as Colistin level at 4.8 mg/kg/day, iv administered every 8 hrs for 7 days measured after 30 mins by LS/MS/MS analysis; settings: human, in vivo, 0.5 h; outline: as §5
[15] = Drug level in pediatric patient cerebrospinal fluid with gram-negative bacterial infection before initiation of 10.4 mg/kg/day, iv administered every 8 hrs for 46 days by LS/MS/MS analysis; settings: human, in vivo; outline: as §4
[16] = Drug level in pediatric patient cerebrospinal fluid with gram-negative bacterial infection assessed as Colistin level at 10.4 mg/kg/day, iv administered every 8 hrs for 46 days measured after 30 mins by LS/MS/MS analysis; settings: human, in vivo, 0.5 h; outline: as §5
[17] = Ratio of drug level in cerebrospinal fluid to Serum of pediatric patient with gram-negative bacterial infection before initiation of 16 mg/kg/day, iv administered every 8 hrs for 51 days by LS/MS/MS analysis; settings: human, csf; outline: as §3
[18] = system: Serum; assay: Drug level in pediatric patient serum with gram-negative bacterial infection before initiation of 18 mg/kg/day, iv administered every 8 hrs for 42 days by LS/MS/MS analysis; settings: human, in vivo; outline: as §4
[19] = Drug level in pediatric patient cerebrospinal fluid with gram-negative bacterial infection at 10.4 mg/kg/day, iv administered every 8 hrs for 46 days measured after 30 mins by LS/MS/MS analysis; settings: human, in vivo, 0.5 h; outline: as §1
[20] = Drug level in pediatric patient cerebrospinal fluid with gram-negative bacterial infection before initiation of 16 mg/kg/day, iv administered every 8 hrs for 51 days by LS/MS/MS analysis; settings: human, in vivo; outline: as §4
[21] = Drug level in pediatric patient cerebrospinal fluid with gram-negative bacterial infection before initiation of 18 mg/kg/day, iv administered every 8 hrs for 42 days by LS/MS/MS analysis; settings: human, in vivo; outline: as §4
[22] = Ratio of drug level in cerebrospinal fluid to Serum of pediatric patient with gram-negative bacterial infection assessed as Colistin level at 4.8 mg/kg/day, iv administered every 8 hrs for 7 days by LS/MS/MS analysis; settings: human, csf; outline: as §3

COLISTIN
Drug uptake [1]: 0.09 µg/mL
Drug uptake [2]: 1.46 µg/mL
Ratio [3]: 2%
Ratio [4]: 20.6%
Drug uptake [5]: 0.03 µg/mL
Drug uptake [6]: 0.38 µg/mL
Drug uptake [7]: 0.11 µg/mL
Drug uptake [8]: 0.06 µg/mL
Drug uptake [9]: 0.84 µg/mL
Ratio [10]: 0.9%
Drug uptake [11]: 1.33 µg/mL
Drug uptake [12]: 0.26 µg/mL
Ratio [13]: 0.2%
Drug uptake [14]: 0.06 µg/mL
Drug uptake [15]: 0.03 µg/mL
Drug uptake [16]: 0.05 µg/mL
Ratio [17]: 9.9%
Drug uptake [18]: 6.11 µg/mL
Drug uptake [19]: 0.02 µg/mL
Drug uptake [20]: 0.09 µg/mL
Drug uptake [21]: 0.04 µg/mL
Ratio [22]: 19.3%
